Data published in ChEMBL document CHEMBL3758084, “Pyrazole antagonists of the CB1 receptor with reduced brain penetration” (Bioorg Med Chem, 2016).
pEC50, pKi: −log10 of the molar value.

Key:
[1] = biological target: Cannabinoid receptor 2 (Homo sapiens, UniProt P34972); assay: Displacement of [3H]CP55940 from human CB2 receptor expressed in CHO cell membranes
[2] = tested on: MDCK; assay: Permeability across apical to basolateral side of MDCK cell BBB penetration model expressing human mdr1 at 10 uM incubated for 1 hr by mass spectrometric analysis; type: ADME, cell-based, Canis lupus familiaris; conditions: dog
Procedure, shortened: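 MDCK cells transfected with human MDR1 grown 4 days to confluence on Transwell-type filters in DMEM/F12 with 10% FBS and antibiotics. Compound added apically at 10 µM in HBSS with 25 mM glucose, HEPES pH 7.4; 1 h at 37 °C; apical and basal samples quantified by LC–MS/MS (MRM); percent apical-to-basal transport.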

[3] = tested on: Liver; assay: Stability of compound in human liver S9 fractions assessed as compound remaining at 10 uM incubated for 60 mins by mass spectrometric analysis; type: ADME, subcellular, Liver S9 fraction; conditions: s9, 1 h
Procedure, shortened: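 Mixed-gender pooled human hepatic S9 at 1 mg/mL; compound at 10 µM final in 50 mM potassium phosphate pH 7.4, 3 mM MgCl2 with NADPH regenerating system (1 mM NADP, 5 mM glucose-6-phosphate, 1 unit/mL G6PDH); triplicates, 60 min; quenched with 3 volumes acetonitrile; LC–MS quantified against matrix standard curves; percent parent remaining.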

[4] = biological target: T1, Cannabinoid receptor 1 (Homo sapiens, UniProt P21554); assay: Displacement of [3H]CP55940 from human CB1 receptor expressed in CHO cell membranes; type: cell-based
[5] = Permeability of compound across apical to basal compartment in PBS at pH 5.5 at 10 uM after 4 hrs by PAMPA; type: ADME; conditions: pH 5.5, 4 h
Procedure, shortened: (§1)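 PAMPA kit per manufacturer; compound at 10 µM final added to the apical compartment in PBS at pH 5.5 or 7.4; incubated 4 h at room temperature; both compartments sampled and measured by LC–MS; percent apical-to-basal transport, mean of 3.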

[6] = Permeability of compound across apical to basal compartment in PBS at pH 7.4 at 10 uM after 4 hrs by PAMPA; type: ADME; conditions: pH 7.4, 4 h; procedure, shortened: as §1
[7] = species: Homo sapiens; assay: Selectivity ratio of Ki for human CB2 receptor to Ki for human CB1 receptor
Procedure, shortened: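 Ki values from displacement of [³H]CP55940 in membranes of CHO cells overexpressing human CB1 or human CB2; ratio taken as Ki(CB2)/Ki(CB1). Binding was run only on compounds with apparent Ke <50 nM in the CB1 calcium assay.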

[8] = biological target: T1, Cannabinoid receptor 1; conditions: CHO-K1
[9] = Ratio of drug level in Sprague-Dawley rat brain to plasma at 10 mg/kg, ip; type: ADME, organism-based; conditions: read-out: BPR
[10] = Drug uptake in Sprague-Dawley rat brain at 10 mg/kg, po after 4 hrs by LC-MS/MS analysis; type: ADME, organism-based; conditions: read-out: Drug uptake
Procedure, shortened: (§2)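 Male Sprague Dawley rats (10 weeks on arrival, acclimated; 12 weeks at dosing, n=3) given a single oral gavage bolus of 10 mg/kg in 90% corn oil/10% DMSO. Sacrificed 4 h post-dose; brain and plasma collected; parent compound quantified by LC–MS/MS; mean and SD reported.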

[11] = Plasma concentration in Sprague-Dawley rat at 10 mg/kg, po after 4 hrs by LC-MS/MS analysis; type: ADME, organism-based; procedure, shortened: as §2
[12] = Ratio of drug level in Sprague-Dawley rat brain to plasma at 10 mg/kg, po after 4 hrs by LC-MS/MS analysis; type: ADME, organism-based; procedure, shortened: as §2
[13] = biological target: T1, Cannabinoid receptor 1; assay: Inverse agonist activity at human CB1 receptor expressed in CHO cells assessed as increase in intracellular calcium mobilization after 90 secs by Calcein-4 AM-staining based FLIPR assay; type: functional, cell-based

T1 sequence (P21554 whole entry): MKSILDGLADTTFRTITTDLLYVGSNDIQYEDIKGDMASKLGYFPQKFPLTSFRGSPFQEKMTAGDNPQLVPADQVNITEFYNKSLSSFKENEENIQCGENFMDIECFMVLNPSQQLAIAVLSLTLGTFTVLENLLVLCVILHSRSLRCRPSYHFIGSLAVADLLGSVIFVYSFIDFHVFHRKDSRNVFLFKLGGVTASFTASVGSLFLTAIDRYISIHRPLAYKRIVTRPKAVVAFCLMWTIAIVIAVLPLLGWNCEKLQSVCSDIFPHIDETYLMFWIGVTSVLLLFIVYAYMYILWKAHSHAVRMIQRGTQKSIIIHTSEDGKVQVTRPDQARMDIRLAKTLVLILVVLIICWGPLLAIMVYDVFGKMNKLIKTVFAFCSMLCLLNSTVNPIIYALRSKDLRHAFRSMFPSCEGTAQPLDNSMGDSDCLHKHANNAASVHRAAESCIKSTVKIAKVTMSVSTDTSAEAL
Sequence of Cannabinoid receptor 2 (P34972 whole entry): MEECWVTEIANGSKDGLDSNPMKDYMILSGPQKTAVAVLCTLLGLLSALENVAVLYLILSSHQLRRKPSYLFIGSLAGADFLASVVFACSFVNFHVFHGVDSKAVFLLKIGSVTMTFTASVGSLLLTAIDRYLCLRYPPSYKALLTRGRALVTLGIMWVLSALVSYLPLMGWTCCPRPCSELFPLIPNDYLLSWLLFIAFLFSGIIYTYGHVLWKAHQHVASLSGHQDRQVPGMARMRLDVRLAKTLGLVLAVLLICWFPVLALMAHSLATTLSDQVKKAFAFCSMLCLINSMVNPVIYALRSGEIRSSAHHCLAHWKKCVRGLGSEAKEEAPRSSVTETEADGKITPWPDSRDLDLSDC

Kp [9]	SMILES	pKi [1]	permeability [2]	Stability [3]	pKi [4]	permeability [5]	permeability [6]	Ratio Ki [7]	Ke [8]	concentration at 4 h [10]	concentration at 4 h [11]	BPR [12]	pEC50 [13]
–	Cc1c(C(=O)NC2CCN(S(=O)(=O)CCC(F)(F)F)CC2)nn(-c2ccc(Cl)cc2Cl)c1-c1ccc(Cl)cc1	5.33	< 1%	> 90%	8.02	0.1%	0.1%	492	–	–	–	–	–
–	Cc1c(C(=O)NC2CCN(C(=O)C(F)(F)F)CC2)nn(-c2ccc(Cl)cc2Cl)c1-c1ccc(Cl)cc1	5.98	< 1%	74%	8.72	0.4%	0.2%	548	–	–	–	–	–
–	CCCCC(=O)N1CCC(NC(=O)c2nn(-c3ccc(Cl)cc3Cl)c(-c3ccc(Cl)cc3)c2C)CC1	5.75	< 1%	72%	7.84	1.1%	1.8%	123	–	–	–	–	–
–	Cc1c(C(=O)NC2CCN(S(=O)(=O)CC(C)C)CC2)nn(-c2ccc(Cl)cc2Cl)c1-c1ccc(Cl)cc1	5.21	< 1%	> 90%	7.36	0.1%	0.2%	143	–	–	–	–	–
–	Cc1c(C(=O)NC2CCN(C(=O)c3ccccc3)CC2)nn(-c2ccc(Cl)cc2Cl)c1-c1ccc(Cl)cc1	5.76	< 1%	> 90%	8.12	0.3%	0.2%	230	–	–	–	–	–
–	Cc1c(C(=O)NC2CCN(C(=O)CC(C)C)CC2)nn(-c2ccc(Cl)cc2Cl)c1-c1ccc(Cl)cc1	5.74	1%	72%	7.54	3.3%	3.6%	63	–	–	–	–	–
–	Cn1c(=O)c2c(ncn2C)n(C)c1=O [CAFFEINE]	–	80%	–	–	–	–	–	–	–	–	–	–
–	CCS(=O)(=O)N1CCC(NC(=O)c2nn(-c3ccc(Cl)cc3Cl)c(-c3ccc(Cl)cc3)c2C)CC1	5.36	< 1%	68%	7.35	0.1%	0.05%	99	–	–	–	–	–
–	Cc1c(C(=O)NC2CCN(C(=O)C3CCCC3)CC2)nn(-c2ccc(Cl)cc2Cl)c1-c1ccc(Cl)cc1	5.60	< 1%	62%	8.04	0.2%	0.2%	271	–	–	–	–	–
–	CCCCOC(=O)N1CCC(NC(=O)c2nn(-c3ccc(Cl)cc3Cl)c(-c3ccc(Cl)cc3)c2C)CC1	–	–	–	–	–	–	–	88 nM	–	–	–	–
–	Cc1c(C(=O)NC2CCN(S(=O)(=O)c3ccccc3)CC2)nn(-c2ccc(Cl)cc2Cl)c1-c1ccc(Cl)cc1	< 4.70	< 1%	> 90%	7.37	0.03%	0.1%	–	–	–	–	–	–
< 0.04	Cc1c(C(=O)NC2CCN(C(=O)OC(C)(C)C)CC2)nn(-c2ccc(Cl)cc2Cl)c1-c1ccc(Cl)cc1	–	–	–	–	–	–	–	–	–	–	–	–
–	CCCOC(=O)N1CCC(NC(=O)c2nn(-c3ccc(Cl)cc3Cl)c(-c3ccc(Cl)cc3)c2C)CC1	5.81	< 1%	66%	8.05	1.4%	1.9%	175	–	69 ng/g	455 ng/mL	15%	7.70
–	Cc1c(C(=O)NC2CCN(C(=O)OC(C)C)CC2)nn(-c2ccc(Cl)cc2Cl)c1-c1ccc(Cl)cc1	5.71	< 1%	82%	8.19	0%	0.1%	301	–	–	–	–	–
< 0.04	Cc1c(C(=O)N2CCC(NC(=O)NC(C)(C)C)(c3ccccc3)CC2)nn(-c2ccc(Cl)cc2Cl)c1-c1ccc(Cl)cc1	–	–	–	–	–	–	–	–	–	–	–	–
